Measurements published in ChEMBL document CHEMBL1157207, “Synthesis of 3,5-bis(2-indolyl)pyridine and 3-[(2-indolyl)-5-phenyl]pyridine derivatives as CDK inhibitors and cytotoxic agents” (Bioorg Med Chem, 2008).

Tests used:
CCRF-CEM = assay: Cytotoxicity against human CEM cells; format: functional, cell-based
Method in brief: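 CEM human leukaemia cells kept in RPMI 1640 with 10% FBS, 2 mM glutamine, penicillin/streptomycin, 37 °C, 5% CO2. Exponentially growing cells seeded at 2×10^4 per well with various drug concentrations, 72 h at 37 °C; tetrazolium dye (CellTiter 96 AQueous One) then added for 2 h, absorbance read at 492 nm. IC50 averaged from two experiments.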

[1] = Inhibition of pig brain GSK3alpha/beta; design: species or system Sus scrofa
Method in brief: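 GSK-3α/β purified from porcine brain, diluted 1/100 in 1 mg/ml BSA, 10 mM DTT. Assayed in buffer A (pH 7.5, with heparin) with GS-1 peptide (5 µl of 40 µM) as substrate and 15 µM [γ-33P]ATP, 30 µl final, 30 min at 30 °C. Detection by P81 phosphocellulose paper binding, phosphoric acid washes, scintillation counting. IC50 averaged from two experiments; DMSO controls.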

[2] = Inhibition of starfish CDK1/cyclin B; design: species or system Marthasterias glacialis
Method in brief: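 CDK1/cyclin B taken from M-phase starfish (Marthasterias glacialis) oocytes and affinity-purified on p9CKShs1-sepharose beads, eluted with free p9CKShs1. Assayed in buffer C with 1 mg/ml histone H1 and 15 µM [γ-33P]ATP, 30 µl final, 10 min at 30 °C. Detection by P81 phosphocellulose paper binding and scintillation counting. IC50 averaged from two experiments.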

[3] = Inhibition of recombinant CDK5/p25 expressed in Escherichia coli
Method in brief: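 Recombinant CDK5 and p25 expressed in E. coli as GST fusions, purified on glutathione-agarose and mixed in equal amounts. Assayed in buffer C with 1 mg/ml histone H1 and 15 µM [γ-33P]ATP, 30 µl final, 10 min at 30 °C. Detection by P81 phosphocellulose paper binding and scintillation counting. IC50 averaged from two experiments.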

Row | SMILES | IC50 [1] | IC50 [3] | IC50 (CCRF-CEM) | IC50 [2]
1 | CN(C)CCOc1ccc(-c2cncc(-c3cc4cc(O)ccc4[nH]3)c2)cc1 | 4.6 µM | 6.7 µM | 12.3 µM | 3.6 µM
2 | CN(C)CCCOc1ccc(-c2cncc(-c3cc4ccccc4[nH]3)c2)cc1 | 31 µM | 1 µM | 5.4 µM | 0.9 µM
3 | CN(C)CCCOc1ccc(-c2cncc(-c3cc4cc(O)ccc4[nH]3)c2)cc1 | 3.8 µM | 5 µM | 5.35 µM | 1.9 µM
4 | CN(C)CCCn1c(-c2cncc(-c3cc4cc(O)ccc4[nH]3)c2)cc2cc(O)ccc21 | > 10 µM | – | 14.2 µM | > 10 µM
5 | CN(C)CCn1c(-c2cncc(-c3cc4cc(O)ccc4n3CCN(C)C)c2)cc2cc(O)ccc21 | > 10 µM | – | 14.8 µM | > 10 µM
6 | Oc1ccc2[nH]c(-c3cncc(-c4cc5cc(O)ccc5[nH]4)c3)cc2c1 | 30 µM | 1.2 µM | 7.99 µM | 0.54 µM
7 | CN(C)CCOc1ccc(-c2cncc(-c3cc4ccccc4[nH]3)c2)cc1 | 4.8 µM | 3.1 µM | 9.02 µM | 2.5 µM
8 | Oc1ccc(-c2cncc(-c3cc4ccccc4[nH]3)c2)cc1 | > 100 µM | 0.9 µM | 4.67 µM | 0.7 µM
9 | Oc1ccc(-c2cncc(-c3cc4cc(O)ccc4[nH]3)c2)cc1 | 40 µM | 1.5 µM | 14.5 µM | 0.31 µM
10 | CN(C)CCn1c(-c2cncc(-c3cc4cc(O)ccc4[nH]3)c2)cc2cc(O)ccc21 | > 10 µM | – | 5.76 µM | > 10 µM

Further lines, with some results ahead:

Row | IC50 [1] | IC50 [3] | SMILES | IC50 (CCRF-CEM) | IC50 [2]
11 | > 10 µM | – | CN(C)CCCOc1ccc(-c2cncc(-c3cc4cc(O)ccc4n3CCCN(C)C)c2)cc1 | 12.7 µM | > 10 µM
12 | > 10 µM | – | CN(C)CCCOc1ccc(-c2cncc(-c3cc4ccccc4n3CCCN(C)C)c2)cc1 | 4.19 µM | > 10 µM
13 | > 10 µM | – | CN(C)CCCn1c(-c2cncc(-c3cc4cc(O)ccc4n3CCCN(C)C)c2)cc2cc(O)ccc21 | 11.1 µM | > 10 µM
14 | > 10 µM | – | CN(C)CCOc1ccc(-c2cncc(-c3cc4ccccc4n3CCN(C)C)c2)cc1 | 7.97 µM | > 10 µM
15 | > 10 µM | – | CN(C)CCOc1ccc(-c2cncc(-c3cc4cc(O)ccc4n3CCN(C)C)c2)cc1 | 31.9 µM | > 10 µM
